Results taken from ChEMBL document CHEMBL1137873, “Synthesis of benzimidazole based analogues of sphingosine-1-phosphate: discovery of potent, subtype-selective S1P4 receptor agonists” (Bioorg Med Chem Lett, 2004).

Tests used:
[1] = biological target: T1, Sphingosine 1-phosphate receptor 1 (Homo sapiens, UniProt P21453); assay: In vitro binding affinity towards human Sphingosine 1-phosphate receptor 1 expressed in HEK293T cells was determined using [gamma-35S]-GTP as radioligand; partial agonist; format: cell-based, HEK-293T
Summary of the method: (§1)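 Membranes (5 µg) from HEK293T cells expressing the relevant human S1P receptor plus G-protein, incubated in GTP-binding buffer (HEPES 50 mM, NaCl 100 mM, MgCl2 5 mM, pH 7.5) with 5 µg saponin, 10 µM GDP, 0.1 nM [γ-35S]GTP and test lipid. Incubation was 30 min at 30°C. Bound label was separated by GF/C filtration and scintillation counted. EC50 is the mean of three experiments.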

[2] = biological target: T2, Sphingosine 1-phosphate receptor 4 (Homo sapiens, UniProt O95977); assay: In vitro binding affinity towards human Sphingosine 1-phosphate receptor 4 expressed in HEK293T cells was determined using [gamma-35S]-GTP as radioligand; format: cell-based, HEK-293T; summary of the method: as §1
T2 sequence (O95977 whole entry): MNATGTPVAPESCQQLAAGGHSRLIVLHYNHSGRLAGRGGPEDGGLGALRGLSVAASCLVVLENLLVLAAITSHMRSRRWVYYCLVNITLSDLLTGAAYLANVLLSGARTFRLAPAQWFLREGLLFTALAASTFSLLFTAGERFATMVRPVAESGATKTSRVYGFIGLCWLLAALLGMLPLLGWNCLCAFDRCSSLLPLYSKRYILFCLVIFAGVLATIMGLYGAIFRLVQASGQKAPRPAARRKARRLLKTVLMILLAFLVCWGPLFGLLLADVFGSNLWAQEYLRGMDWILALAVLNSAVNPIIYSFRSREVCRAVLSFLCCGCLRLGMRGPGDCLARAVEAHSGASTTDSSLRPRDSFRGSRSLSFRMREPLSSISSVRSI

[3] = biological target: T3, Sphingosine 1-phosphate receptor 5 (Homo sapiens, UniProt Q9H228); assay: In vitro binding affinity towards human Sphingosine 1-phosphate receptor 5 expressed in HEK293T cells was determined using [gamma-35S]-GTP as radioligand; partial agonist; format: cell-based, HEK-293T; summary of the method: as §1
[4] = biological target: T4, Sphingosine 1-phosphate receptor 3 (Homo sapiens, UniProt Q99500); assay: In vitro binding affinity towards human Sphingosine 1-phosphate receptor 3 expressed in HEK293T cells was determined using [gamma-35S]-GTP as radioligand; na denotes not active; format: cell-based; conditions: hek-293t; summary of the method: as §1
[5] = biological target: Sphingosine 1-phosphate receptor 2 (Homo sapiens, UniProt O95136); assay: In vitro binding affinity towards human Sphingosine 1-phosphate receptor 2 expressed in HEK293T cells was determined using [gamma-35S]-GTP as radioligand; na denotes not active; format: cell-based; conditions: hek-293t; summary of the method: as §1
[6] = biological target: T3, Sphingosine 1-phosphate receptor 5; assay: In vitro binding affinity towards human Sphingosine 1-phosphate receptor 5 expressed in HEK293T cells was determined using [gamma-35S]-GTP as radioligand; na denotes not active; format: cell-based; conditions: hek-293t; summary of the method: as §1
[7] = biological target: T1, Sphingosine 1-phosphate receptor 1; assay: In vitro binding affinity towards human Sphingosine 1-phosphate receptor 1 expressed in HEK293T cells was determined using [gamma-35S]-GTP as radioligand; format: cell-based, HEK-293T
[8] = biological target: T4, Sphingosine 1-phosphate receptor 3; assay: In vitro binding affinity towards human Sphingosine 1-phosphate receptor 3 expressed in HEK293T cells was determined using [gamma-35S]-GTP as radioligand; format: cell-based, HEK-293T

Chain of Sphingosine 1-phosphate receptor 2 (O95136 whole entry): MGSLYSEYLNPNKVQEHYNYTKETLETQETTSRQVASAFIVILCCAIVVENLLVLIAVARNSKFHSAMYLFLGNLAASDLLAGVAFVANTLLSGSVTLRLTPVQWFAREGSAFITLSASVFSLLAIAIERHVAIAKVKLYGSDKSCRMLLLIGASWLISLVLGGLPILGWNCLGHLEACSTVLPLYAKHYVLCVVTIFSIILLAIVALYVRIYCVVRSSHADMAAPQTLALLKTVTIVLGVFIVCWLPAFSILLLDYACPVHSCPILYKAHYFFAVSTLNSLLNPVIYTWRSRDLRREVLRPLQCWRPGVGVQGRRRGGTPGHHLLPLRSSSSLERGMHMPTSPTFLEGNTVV
T4 sequence (Q99500 whole entry): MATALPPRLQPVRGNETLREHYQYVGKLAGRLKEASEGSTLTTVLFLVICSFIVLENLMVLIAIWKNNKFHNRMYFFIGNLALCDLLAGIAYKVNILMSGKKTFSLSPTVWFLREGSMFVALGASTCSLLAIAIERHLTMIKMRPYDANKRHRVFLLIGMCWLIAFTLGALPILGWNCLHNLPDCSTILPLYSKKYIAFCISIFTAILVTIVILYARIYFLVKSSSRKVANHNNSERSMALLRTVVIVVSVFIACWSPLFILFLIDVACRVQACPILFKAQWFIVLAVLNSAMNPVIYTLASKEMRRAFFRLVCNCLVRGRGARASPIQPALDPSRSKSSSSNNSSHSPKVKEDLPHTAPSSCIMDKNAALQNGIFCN
T3 sequence (Q9H228 whole entry): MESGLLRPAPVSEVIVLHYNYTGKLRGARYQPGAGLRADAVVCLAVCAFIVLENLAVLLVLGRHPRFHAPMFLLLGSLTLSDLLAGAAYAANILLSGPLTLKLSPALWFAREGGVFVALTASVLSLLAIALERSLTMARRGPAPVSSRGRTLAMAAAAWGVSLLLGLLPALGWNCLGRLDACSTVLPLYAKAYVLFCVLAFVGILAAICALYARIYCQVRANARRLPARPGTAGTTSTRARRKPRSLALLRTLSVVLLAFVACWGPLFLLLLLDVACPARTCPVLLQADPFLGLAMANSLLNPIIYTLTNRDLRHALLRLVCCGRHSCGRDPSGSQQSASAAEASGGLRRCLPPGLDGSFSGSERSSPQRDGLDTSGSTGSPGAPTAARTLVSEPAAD
T1 sequence (P21453 whole entry): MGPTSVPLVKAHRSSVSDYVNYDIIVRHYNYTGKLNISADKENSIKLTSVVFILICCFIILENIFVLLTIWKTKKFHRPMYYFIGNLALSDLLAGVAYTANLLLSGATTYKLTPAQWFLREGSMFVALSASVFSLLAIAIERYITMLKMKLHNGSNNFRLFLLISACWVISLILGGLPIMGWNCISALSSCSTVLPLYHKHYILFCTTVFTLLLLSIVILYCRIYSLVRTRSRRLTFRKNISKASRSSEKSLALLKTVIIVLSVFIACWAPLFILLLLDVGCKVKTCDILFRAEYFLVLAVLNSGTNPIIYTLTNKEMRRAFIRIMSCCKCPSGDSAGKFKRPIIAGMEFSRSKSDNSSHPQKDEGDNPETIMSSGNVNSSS

| Structure (SMILES) | EC50 [1] [µM] | EC50 [2] [µM] | EC50 [3] [µM] | EC50 [4] | EC50 [5] | EC50 [6] | EC50 [7] [µM] | EC50 [8] [µM] |
| --- | --- | --- | --- | --- | --- | --- | --- | --- |
| CCCCCCCCc1ccc2[nH]c([C@H](N)COP(=O)(O)O)nc2c1.COC(=O)C(F)(F)F | 0.021 | 0.036 | 0.0082 | Not Active | Not Active |  |  |  |
| CCCCCCCCc1ccc2[nH]c([C@H](N)CO)nc2c1.O=C(O)C(F)(F)F | 0.33 | 1.6 | 0.39 | Not Active | Not Active |  |  |  |
| CCCCCCCCc1ccc2[nH]c([C@@H](N)[C@@H](C)OP(=O)(O)O)nc2c1.O=C(O)C(F)(F)F | 0.24 | 0.094 | 0.077 | Not Active | Not Active |  |  |  |
| CCCCCCCCc1ccc2[nH]c([C@@H](N)COP(=O)(O)O)nc2c1.COC(=O)C(F)(F)F | 0.037 | 0.048 | 0.0066 | Not Active | Not Active |  |  |  |
| CCCCCCCCc1ccc2[nH]c([C@@H](N)[C@@H](C)O)nc2c1.O=C(O)C(F)(F)F | 2.9 | 33 |  | Not Active | Not Active | Not Active |  |  |
| CCCCCCCCc1ccc2[nH]c([C@@H](N)CO)nc2c1.O=C(O)C(F)(F)F | 2.1 | 4.2 | 2.4 | Not Active | Not Active |  |  |  |
| CCCCCCCCCCCCC/C=C/[C@@H](O)[C@@H](N)COP(=O)(O)O |  | 0.037 |  |  |  |  | 0.02 | 0.0012 |
| CCCCCCCCc1ccc2[nH]c(C(C)(N)COP(=O)(O)O)nc2c1.O=C(O)C(F)(F)F (stereo not drawn) | 1 | 1.2 | 0.37 | Not Active | Not Active |  |  |  |
